Laboratory results taken from ChEMBL document CHEMBL1142117, “Triterpene saponins from Bacopa monnieri and their antidepressant effects in two mice models” (2007).
Calls of active or inactive are those of the source. The calls are words filed in the database; no cut-off is given here.

Key:
Mus musculus [1] = test: Antidepressant activity in ICR mouse assessed as reduction of immobility time at 50 mg/kg, po after 5 days by tail suspension test; assay type: functional; set-up: scale not given: the % may be the effect or the level left
Procedure, shortened: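 Male ICR mice (18-22 g); compounds in 0.3% CMCNa dosed orally daily for 5 days, fluoxetine (10 mg/kg) once on day 5, vehicle group 5 days. One hour after day-5 dose, mouse hung by tail from lever 30 cm high for 6 min; immobility in later 4 min recorded by observer; n=10; one-way ANOVA then Dunnett's t-test.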

Mus musculus [2] = test: Spontaneous motor activity in ICR mouse at 50 mg/kg, po; assay type: functional, organism-based; set-up: dose 50 mg/kg
Procedure, shortened: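 Locomotion of male ICR mice measured 1 h after day-5 oral dose (0.3% CMCNa suspension, daily for 5 days) with an automated activity meter in an open field (35 cm diameter); 3 min adaptation, then counts over 6 min; n=10; means ± SEM compared with vehicle by ANOVA/Dunnett.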

Mus musculus [3] = test: Antidepressant activity in ICR mouse assessed as reduction of immobility time at 50 mg/kg, po after 5 days by forced swimming test; assay type: functional; set-up: scale not given: the % may be the effect or the level left
Procedure, shortened: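 Male ICR mice (18-22 g), housed a week on 12:12 h light-dark cycle; saponins suspended in 0.3% CMCNa, given orally once daily for 5 days; vehicle controls 5 days, fluoxetine (10 mg/kg) once on day 5. 1 h after last dose, mouse placed in water (24 °C, 10 cm deep) 6 min; immobility scored over final 4 min by blinded observer; n=10; means ± SEM, ANOVA/Dunnett.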

| SMILES | Activity (Mus musculus [1]) [%] | Activity (Mus musculus [2]) | Activity (Mus musculus [3]) [%] |
| --- | --- | --- | --- |
| CC(C)=C[C@@H]1CO[C@]23C[C@@]4(CO2)[C@@H](CC[C@@H]2[C@@]5(C)CC[C@H](O[C@H]6OC[C@H](O)[C@H](O[C@H]7O[C@H](CO)[C@H](O)[C@H](O)[C@H]7O)[C@H]6O[C@@H]6O[C@@H](CO)[C@H](O)[C@H]6O)C(C)(C)[C@@H]5CC[C@]24C)[C@H]3[C@@]1(C)O [BACOPASAPONSIN C] | 47 | inactive | 63 |
| CC(C)=CC1C[C@](C)(O)[C@@H]2[C@@H]3CC[C@@H]4[C@@]5(C)CC[C@H](O[C@@H]6OC[C@H](O)[C@H](O[C@@H]7O[C@H](CO)[C@@H](O)[C@H](O)[C@H]7O)[C@H]6O[C@@H]6O[C@@H](CO)[C@H](O)[C@H]6O)C(C)(C)[C@@H]5CC[C@@]4(C)[C@]34CO[C@@]2(C4)O1 (some centres undefined) [BACOPASIDE VII] | 8 | inactive | 20 |
| CC(C)=C[C@@H]1CO[C@]23C[C@@]4(CO2)[C@@H](CC[C@@H]2[C@@]5(C)CC[C@H](O[C@H]6OC[C@H](O)[C@H](O[C@H]7O[C@H](COS(=O)(=O)O)[C@@H](O)[C@H](O)[C@H]7O)[C@H]6O[C@@H]6O[C@@H](CO)[C@H](O)[C@H]6O)C(C)(C)[C@@H]5CC[C@]24C)[C@H]3[C@@]1(C)O [BACOPASIDE I] | 61 | inactive | 75 |
